In brackets after ≈: the same amount, converted by molar mass. Bounds are passed on as bounds.

Data set [1] is described as follows: Concentration required to reduce [Me-H]dThd incorporation into DNA in primary rabbit kidney (PRK). It counts as functional. The conditions noted are these: Oryctolagus cuniculus, read-out: ID50 (the source's name). An outline of the steps:
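[methyl-3H]dThd incorporation into DNA of primary rabbit kidney cell cultures was measured with test compound present. ID50 is the concentration reducing dThd incorporation into DNA by 50%.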

The nature of data set [2]: Concentration required to reduce HSV-2 Lyons virus induced cytogenicity in primary rabbit kidney (PRK). It counts as functional. The following applies: Oryctolagus cuniculus; read-out: ID50 (the source's name).
Data set [3] can be described thus: Minimum Cytotoxic concentration in primary rabbit kidney (PRK). It counts as tissue-based, Oryctolagus cuniculus. The following applies: primary rabbit kidney (PRK) cells. The essentials: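 Primary rabbit kidney cell cultures, the same cells used for the virus cytopathogenicity assays, were exposed to the compound. Cytotoxicity was read as the lowest concentration causing a microscopically visible change in cell morphology.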

The nature of data set [4]: Concentration required to reduce HV2 196 virus induced cytogenicity in primary rabbit kidney (PRK). The following applies: Oryctolagus cuniculus; read-out: ID50 (the source's name). It counts as functional.
Data set [5] in a line: Concentration required to reduce HSV-1 F virus induced cytogenicity in primary rabbit kidney (PRK). It counts as functional. The conditions noted are these: Oryctolagus cuniculus; read-out: ID50 (the source's name).
Data set [6] can be described thus: Concentration required to reduce HSV-1 KOS virus induced cytogenicity in primary rabbit kidney (PRK). It counts as functional. The following applies: Oryctolagus cuniculus; read-out: ID50 (the source's name).
The nature of data set [7]: Concentration required to reduce vaccinia virus induced cytogenicity in primary rabbit kidney (PRK). It counts as functional. The conditions noted are these: Oryctolagus cuniculus; read-out: ID50 (the source's name).
Data set [8] is described as follows: Concentration required to reduce HSV-1 McIntyre virus induced cytogenicity in primary rabbit kidney (PRK). It counts as functional. The conditions noted are these: Oryctolagus cuniculus, read-out: ID50 (the source's name).
Data set [9] in a line: Concentration required to reduce [1,2-H]dUrd incorporation into DNA in primary rabbit kidney (PRK). It counts as functional. The following applies: Oryctolagus cuniculus; read-out: ID50 (the source's name). The essentials:
(§1)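 PRK cell cultures (10^5 cells per well) were pulsed with 2'-deoxy[1',2'-3H]uridine (42 Ci/mmol) at 0.25 μCi, or 6 pmol, per well. Compound concentration cutting label incorporation into cellular DNA by 50% was taken as ID50.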

Data set [10] in a line: Ratio of ID50 for [Me-H]dThd to ID50 for [1,2-H]dUrd. It counts as functional. The essentials:
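The ratio is the ID50 for [Me-3H]dThd incorporation divided by the ID50 for [1',2'-3H]dUrd incorporation into PRK cell DNA. Each ID50 is the concentration giving 50% reduction of incorporation. The ratio is treated as a parameter for selective in vivo thymidylate synthetase inhibition.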

A short description of data set [11]: Concentration required to reduce virus HSV-2G induced cytogenicity in primary rabbit kidney (PRK). The following applies: Oryctolagus cuniculus; read-out: ID50 (the source's name). It counts as functional.
The nature of data set [12]: Concentration required to reduce HSV-2 Lyons virus induced cytogenicity in primary rabbit kidney (PRK); Range is 2-4. The conditions noted are these: Oryctolagus cuniculus; read-out: ID50 (the source's name). It counts as functional.
Data set [13] in a line: Concentration required to reduce HSV-1 F virus induced cytogenicity in primary rabbit kidney (PRK); Range is 1-2. The following applies: Oryctolagus cuniculus; read-out: ID50 (the source's name). It counts as functional.
A short description of data set [14]: Concentration required to reduce vaccinia virus induced cytogenicity in primary rabbit kidney (PRK); Range is 0.1-0.2. It counts as functional. The following applies: Oryctolagus cuniculus; read-out: ID50 (the source's name).
Data set [15] is described as follows: Concentration required to reduce HSV-1 KOS virus induced cytogenicity in primary rabbit kidney (PRK); Range is 1-2. It counts as functional. The conditions noted are these: Oryctolagus cuniculus; read-out: ID50 (the source's name).
A short description of data set [16]: Concentration required to reduce HV2 196 virus induced cytogenicity in primary rabbit kidney (PRK); Range is 1-4. It counts as functional. The following applies: Oryctolagus cuniculus; read-out: ID50 (the source's name).
Data set [17] in a line: Concentration required to reduce virus HSV-2G induced cytogenicity in primary rabbit kidney (PRK); Range is 1-2. It counts as functional. The following applies: Oryctolagus cuniculus; read-out: ID50 (the source's name).
A short description of data set [18]: Concentration required to reduce [1,2-H]dUrd incorporation into DNA in n primary rabbit kidney (PRK). It counts as functional. The conditions noted are these: Oryctolagus cuniculus; read-out: ID50 (the source's name). An outline of the steps:
as §1

Take `O=c1[nH]c(=O)n([C@H]2C[C@H](O)[C@@H](CO)O2)cc1/C=N/O`: the IC50 in data set [1] was 300 µg/mL (≈ 1110 µM); in [2], 20 µg/mL (≈ 73.7 µM); in [4], 20 µg/mL (≈ 73.7 µM); in data set [5], 1 µg/mL (≈ 3.69 µM); in data set [6], 0.7 µg/mL (≈ 2.58 µM); in data set [7] it was 10 µg/mL (≈ 36.9 µM). The IC50 is 0.7 µg/mL (≈ 2.58 µM) in data set [8], 7.5 µg/mL (≈ 27.7 µM) in data set [9] and 7 µg/mL (≈ 25.8 µM) in data set [11]. Also, the MCC in data set [3] came to 100 µg/mL. In addition, in data set [10], the Ratio stood at 40.
As to `O=Cc1cn([C@H]2C[C@H](O)[C@@H](CO)O2)c(=O)[nH]c1=O`, the IC50 in data set [1] was found to be 75 µg/mL (≈ 293 µM); in [12], 2 µg/mL (≈ 7.81 µM); in data set [13] it was 1 µg/mL (≈ 3.9 µM); in data set [14], 0.1 µg/mL (≈ 0.39 µM); in data set [15], 1 µg/mL (≈ 3.9 µM); in data set [8] it was 0.7 µg/mL (≈ 2.73 µM). For the same compound, the IC50 in data set [9] was determined as 0.2 µg/mL (≈ 0.781 µM); in data set [16] it was 1 µg/mL (≈ 3.9 µM); in data set [17] it was 1 µg/mL (≈ 3.9 µM). Also, the MCC in data set [3] is 4 µg/mL. Moreover, in [10], the Ratio was 375.
On to `O=c1[nH]c(=O)n([C@H]2C[C@H](O)[C@@H](CO)O2)cc1C1SCCS1`, for which the IC50 is 100 µg/mL (≈ 301 µM) in data set [1]; greater than 400 µg/mL in data set [2]; 300 µg/mL (≈ 903 µM) in data set [4]; 150 µg/mL (≈ 451 µM) in data set [5]; 300 µg/mL (≈ 903 µM) in data set [6]; 200 µg/mL (≈ 602 µM) in [7]. Besides, the IC50 in [8] was 300 µg/mL (≈ 903 µM); in [18], 100 µg/mL (≈ 301 µM); in [11], 200 µg/mL (≈ 602 µM). In [3], this compound had an MCC greater than 400 µg/mL. For the same compound, the Ratio in data set [10] came out at 1.

The record behind these values is ChEMBL document CHEMBL1121632, “Oxime and dithiolane derivatives of 5-formyl-2'-deoxyuridine and their 5'-phosphates: antiviral effects and thymidylate synthetase inhibition” (J Med Chem, 1980).
